Bioassay records: PubChem, several laboratories
TNAP act DEA – human TNAP enzyme activators, primary screen, biochemical, luminescent, intermediate phosphate acceptor level; Alkaline phosphatase, tissue-nonspecific isozyme (Homo sapiens), P05186; purified TNAP, CDP-star luminescence, 100 mM DEA, 30 min; active compounds read high; scale: 0 levamisole-inhibited, 1 vehicle-only enzyme; activation factor at 20 µM; 64,000 tested, under 10 active;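 active = activation factor of at least 2 at 20 µM, relative to controls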
Target sequence (P05186 whole entry, looked up): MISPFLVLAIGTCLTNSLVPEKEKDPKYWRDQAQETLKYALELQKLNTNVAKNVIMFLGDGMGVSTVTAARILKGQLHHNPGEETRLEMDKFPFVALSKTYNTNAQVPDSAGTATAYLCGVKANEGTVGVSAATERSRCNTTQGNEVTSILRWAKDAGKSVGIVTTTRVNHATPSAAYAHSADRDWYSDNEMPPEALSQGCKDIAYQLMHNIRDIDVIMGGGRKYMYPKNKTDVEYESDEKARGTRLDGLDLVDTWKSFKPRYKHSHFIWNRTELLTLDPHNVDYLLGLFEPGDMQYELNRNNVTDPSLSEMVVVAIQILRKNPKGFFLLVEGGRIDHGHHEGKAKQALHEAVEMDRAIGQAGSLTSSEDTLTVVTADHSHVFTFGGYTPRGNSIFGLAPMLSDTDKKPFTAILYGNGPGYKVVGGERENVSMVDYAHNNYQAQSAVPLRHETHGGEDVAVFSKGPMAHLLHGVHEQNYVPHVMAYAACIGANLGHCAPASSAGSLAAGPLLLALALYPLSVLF
BAP1 inh – inhibitors of BAP1 deubiquitinase, primary screen, biochemical, Ub-AMC fluorescence, kinetic | Ubiquitin carboxyl-terminal hydrolase BAP1 (Homo sapiens), Q92560 | recombinant BAP1, Ub-AMC hydrolysis fluorescence kinetic; active compounds read low | calls only at 20 µM | 72,000 compounds, 0.48% hits | AID 436, 2006;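 active = activity remaining at or below 50% of control, provided the compound also passes the data quality filters; inactive = the rest, including low values that fail the filters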;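 note: 100% = DMSO wells rate and 0% = substrate alone blank rate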
Ecoli tolC – growth inhibitors of E. coli tolC mutant, primary screen, strain BW25113 ΔtolC::kan, 384-well | 65,000 compounds, 2.2% hits | growth inhibition, % at 10 µM (by protocol) | AID 573, 2007 | OD615;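 active = growth inhibition at or above a cutoff equal to the mean over every tested compound plus 3 SD, cut at about 60% in these data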;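 note: growth measured after 20 h incubation at 37 °C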
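Material: E. coli BW25113 ΔtolC::kan, tolC deletion mutant strain. Measure: percent growth inhibition. Schedule: 37 °C, 20 h exposure. Doses: single-point testing at 10 µM. Signal: A615 absorbance measurement. Buffer or medium: kanamycin-containing LB broth (50 µg/mL).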
Ecoli WT expand – growth inhibitors of wild-type E. coli, primary screen, strain BW25113, expanded library, OD600. OD600 absorbance. growth inhibition, % at 100 µM. 98,000 compounds, 0.15% hits. AID 710, 2007;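 active = growth inhibition above about 50% at one test dose, limit read from the data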;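 note: growth measured after 20 h incubation at 37 °C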
WNV NS2B-NS3 inh – inhibitors of WNV NS2B-NS3 protease, primary screen, biochemical, fluorogenic substrate; Genome polyprotein (West Nile virus), P06935; fluorogenic substrate Ex360/Em465; active compounds read low; z-score (concentration not given with the values); 65,000 compounds, 0.18% hits; AID 577, 2007; in the data active = z-score below about -3
BAP1 inh conf – BAP1 deubiquitinase inhibitors, hit retest, confirmation, orthogonal assay, biochemical, Ub-ethyl ester substrate, HPLC readout; shares compounds with BAP1 inh; purified BAP1, Ub-ethyl ester hydrolysis; active compounds read low; % of control activity, % at 20 µM; 310 compounds, 8% hits;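 active = percent of control activity at or below 60%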
* = called active by the depositor; i = inactive; · = not tested or not shown; + = active, no number. This excerpt belongs to a sample that is enriched for hits.

SMILES	TNAP act DEA	BAP1 inh	Ecoli tolC	Ecoli WT expand	WNV NS2B-NS3 inh	others
Fc1ccc(CCNCc2ccc(Cl)c(Cl)c2)cc1	·	·	·	67.0*	·
CCCCn1c(O)c(C(CC)=NCCc2ccccc2)c(=O)[nH]c1=O	0.9	i	99.2*	-8.0	-0.65
O=c1[nH]c(O)c([N+](=O)[O-])c(=O)[nH]1	·	i	·	·	·
CCOP(=O)(OCC)C(NC(=O)C(Cl)Cl)C(Cl)(Cl)Cl (stereo not given)	·	·	·	-2.0	·
N=C(N)c1c(O)n(C2CCCCC2)c(=O)n(C2CCCCC2)c1=O	0.9	i	98.7*	-4.0	-0.41
Nc1c(C(=O)NCCc2ccccc2)c2nc3ccccc3nc2n1CCN1CCOCC1	0.9	i	89.8*	-23.0	1.82
CCN1C[C@]2(C)CC[C@H](O)[C@@]34C5C[C@@H]6[C@@H](OC)C[C@@](O)(C5[C@H]6O)[C@@H](CC23)C14 (stereo not given in full)	·	i	·	·	·
CN(C)C1(c2nnnn2-c2ccc(Cl)cc2)CCCCC1	0.9	i	8.7	-12.0	0.41
Cc1ccc(CN2C(=O)NC(=O)C3(Cc4c(nc5ccccn5c4=O)N4CCCCCC43)C2=O)cc1 (stereo not given)	1	i	74.0*	-8.0	0.23
COc1ccc(N2CCN(C(CNC(=O)Oc3ccccc3)c3cccnc3)CC2)cc1 (stereo not given)	·	i	-10.7	-11.0	-7.25*
O=C(NCC(c1cccnc1)N1CCN(c2ccccc2F)CC1)Oc1ccccc1 (stereo not given)	1	i	7.1	-2.0	0.38
O=c1c(C=NCc2cccs2)c(O)n(C2CCCCC2)c(=O)n1C1CCCCC1	·	·	·	24.0	·
CCCCCn1c(=O)c(C(=O)Nc2ccncc2)c(O)c2ccccc21	0.9	+	17.6	·	-0.38
CCCCCCn1c(=O)c(C(=O)Nc2c(C)n(C)n(-c3ccccc3)c2=O)c(O)c2ccccc21	1	+	2.1	·	-0.51	BAP1 inh conf=95.3
CCNCC1(c2ccc(OC)c(OC)c2)CCCC1	1	i	4.9	3.0	-4.84*
COC(=O)C1C(=O)NC2(C)CC1c1cccc(OC)c1O2 (stereo not given)	·	i	·	·	·
N[C@@H](Cn1ccc(=O)[nH]c1=O)C(=O)O	·	i	·	·	·
COc1ccc(CCNC(=O)c2c(N)n(CCN3CCOCC3)c3nc4ccccc4nc23)cc1	0.9	i	50.2	-9.0	-0.13
CN(C)C1(c2nnnn2CCOC(=O)Nc2ccc(Cl)cc2)CCCCC1	1	i	100.0*	-5.0	2.67
CCC(=NCc1ccc2c(c1)OCO2)c1c(O)n(C2CCCCC2)c(=O)[nH]c1=O	0.9	i	74.7*	-6.0	-1.2
COP(=O)(OC)C(O)C(Cl)(Cl)Cl (stereo not given)	0.9	i	12.5	·	-3.44*
CCOc1ccc(-n2c(-c3ccccn3)nc3ccccc3c2=O)cc1	·	i	·	·	·
